# ChEMBL document CHEMBL3872205, “Design, synthesis and evaluation of novel potent angiotensin II receptor 1 antagonists” (Eur J Med Chem, 2016)
# Active and inactive are the calls of the source. The rule behind the calls is not given here.
# Assays:
# [1] = Displacement of 125I-Ang2 from AT1 receptor in SPF Sprague-Dawley rat vascular smooth muscle cell membranes after 150 mins by gamma counting method
# Outline: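 Primary aortic VSMCs from SPF Sprague-Dawley rats, obtained by explant culture in DMEM/10% FBS and identified by SM α-actin staining; passages 3–6. Whole cells (10^6/well) incubated with 125I-Ang II (diluted to 0.2 nM) and compound at final 10^-12–10^-6 M, 4 °C for 150 min. Washed, lysed in 0.1 M NaOH, γ-counted. IC50 from nonlinear fit of competition curves.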
# [2] = tested on: Rattus norvegicus; test: Antihypertensive activity in spontaneous hypertensive rat model assessed as reduction in mean blood pressure at 15 mg/kg, po measured up to 24 hrs; type: functional, organism-based
# Outline: (§1)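 Male SHRs (250 ± 20 g) were randomized, 6 per group. Compound was suspended in 0.5% sodium carboxymethyl cellulose and given orally; vehicle-only negative control. Mean blood pressure was calculated as (SBP − DBP)/3 + DBP from systolic and diastolic readings over the time course. Data are mean ± SD, with p < 0.05 taken as significant.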
# [3] = tested on: Rattus norvegicus; test: Antihypertensive activity in spontaneous hypertensive rat model assessed as reduction in mean blood pressure at 15 mg/kg, po after 12 hrs; type: functional, organism-based; outline: as §1
# [4] = tested on: Rattus norvegicus; test: Antihypertensive activity in spontaneous hypertensive rat model assessed as reduction in mean blood pressure at 15 mg/kg, po after 3 hrs; type: functional; outline: as §1
SMILES,IC50 [1] [nM],Ki [1] [nM],Activity [2],Activity [3],Activity [4] [mmHg]
CCCC1=NC2(CCCC2)C(=O)N1Cc1cccc2c1ccn2-c1ccccc1-c1nnn[nH]1,7.75,5.61,Active,,
CCCCCC1=NC2(CCCC2)C(=O)N1Cc1ccc2c(ccn2-c2ccccc2-c2nnn[nH]2)c1,5.33,3.42,Active,,
CCCCCCC1=NC2(CCCC2)C(=O)N1Cc1ccc2c(ccn2-c2ccccc2-c2nnn[nH]2)c1,6.15,4.67,,,
CCCCC1=NC2(CCCC2)C(=O)N1Cc1ccc(-c2ccccc2-c2nnn[nH]2)cc1 [IRBESARTAN],1.46,1.05,Active,,
CCCCCC1=NC2(CCCC2)C(=O)N1Cc1cccc2c1ccn2-c1ccccc1-c1nnn[nH]1,6.15,4.67,Active,,
CCCCC1=NC2(CCCC2)C(=O)N1Cc1cccc2c1ccn2-c1ccccc1-c1nnn[nH]1,3.05,2.21,,Active,40.57
CCCC1=NC2(CCCC2)C(=O)N1Cc1ccc2c(ccn2-c2ccccc2-c2nnn[nH]2)c1,7.04,5.07,Active,,
